Assay results from ChEMBL document CHEMBL1287642, “Synthesis, antiviral activity and cytotoxicity evaluation of Schiff bases of some 2-phenyl quinazoline-4(3)H-ones” (Eur J Med Chem, 2010).
Values after ≈ are worked out from the molar mass of the structure shown. Active and inactive are the calls of the source. The rule behind the calls is not given here.

Assays:
[1] = Cytotoxicity against human HEL cells assessed as minimum concentration required to cause microscopically detectable alteration after 2 days; format: cell-based; details: read-out: Activity
Human alphaherpesvirus 1 [2] = experiment: Antiviral activity against Herpes simplex virus-1 KOS infected in human HEL cells assessed as protection against virus-induced cytopathogenicity after 2 days; format: functional, organism-based; details: Human alphaherpesvirus 1, KOS, 48 h
Human alphaherpesvirus 2 = experiment: Antiviral activity against Herpes simplex virus-2 G infected in human HEL cells assessed as protection against virus-induced cytopathogenicity after 2 days; format: functional, organism-based; details: Human alphaherpesvirus 2, strain G, 48 h
[3] = system: Vesicular stomatitis virus; experiment: Antiviral activity against Vesicular stomatitis virus infected in human HEL cells assessed as protection against virus-induced cytopathogenicity after 2 days; format: functional, organism-based; details: 48 h
Human alphaherpesvirus 1 [4] = experiment: Antiviral activity against acyclovir-resistant TK deficient Herpes simplex virus-1 KOS infected in human HEL cells assessed as protection against virus-induced cytopathogenicity after 2 days; format: functional, organism-based; details: Human alphaherpesvirus 1, KOS, 48 h
[5] = Cytotoxicity against african green monkey Vero cells assessed as minimum concentration required to cause microscopically detectable alteration after 2 days; format: cell-based; details: chlorocebus sabaeus, read-out: Activity
Human respirovirus 3 = experiment: Antiviral activity against Para influenza-3 virus infected in african green monkey Vero cells assessed as protection against virus-induced cytopathogenicity after 2 days; format: functional, organism-based; details: Human respirovirus 3, Vero, 48 h
[6] = system: Mammalian orthoreovirus 1; experiment: Antiviral activity against Reovirus-1 infected in african green monkey Vero cells assessed as protection against virus-induced cytopathogenicity after 2 days; format: functional, organism-based; details: Mammalian orthoreovirus 1, Vero, 48 h
Sindbis virus [7] = experiment: Antiviral activity against Sindbis virus infected in african green monkey Vero cells assessed as protection against virus-induced cytopathogenicity after 2 days; format: functional, organism-based; details: 48 h
Coxsackievirus B4 [8] = experiment: Antiviral activity against Coxsackie virus B4 infected in african green monkey Vero cells assessed as protection against virus-induced cytopathogenicity after 2 days; format: functional, organism-based; details: Enterovirus B, 48 h
Punta Toro virus [9] = experiment: Antiviral activity against Punta Toro virus infected in african green monkey Vero cells assessed as protection against virus-induced cytopathogenicity after 2 days; format: functional, organism-based; details: 48 h
[10] = Cytotoxicity against cat CRFK cells by MTS assay; format: cell-based, Felis catus; details: crfk
In short: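 In uninfected CRFK cells, the 50% cytotoxic concentration was derived from cell viability measured by the colorimetric formazan-based MTS assay.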

[11] = system: Feline infectious peritonitis virus; experiment: Antiviral activity against Feline coronavirus FIPV infected in cat CRFK cells assessed as protection against virus-induced cytopathogenicity after 2 days by MTS assay; format: functional, cell-based; details: Alphacoronavirus 1, CRFK, 48 h
Felid alphaherpesvirus 1 = experiment: Antiviral activity against Feline herpes virus infected in cat CRFK cells assessed as protection against virus-induced cytopathogenicity after 2 days by MTS assay; format: functional, organism-based; details: Felid alphaherpesvirus 1, CRFK, 48 h
[12] = Cytotoxicity against human HeLa cells assessed as minimum concentration required to cause microscopically detectable alteration after 2 days; format: cell-based; details: read-out: Activity
[13] = system: Vesicular stomatitis virus; experiment: Antiviral activity against Vesicular stomatitis virus infected in human HeLa cells assessed as protection against virus-induced cytopathogenicity after 2 days; format: functional, organism-based; details: 48 h
Coxsackievirus B4 [14] = experiment: Antiviral activity against Coxsackie virus B4 infected in human HeLa cells assessed as protection against virus-induced cytopathogenicity after 2 days; format: functional, organism-based; details: Enterovirus B, 48 h
[15] = system: Respiratory syncytial virus; experiment: Antiviral activity against Respiratory syncytial virus infected in human HeLa cells assessed as protection against virus-induced cytopathogenicity after 2 days; format: functional, organism-based; details: 48 h
[16] = system: Mammalian orthoreovirus 1; experiment: Antiviral activity against Reovirus-1 infected in african green monkey Vero cells assessed as inhibition of viral replication; format: functional, organism-based
Sindbis virus [17] = experiment: Antiviral activity against Sindbis virus infected in african green monkey Vero cells assessed as inhibition of viral replication; format: functional, organism-based
Coxsackievirus B4 [18] = experiment: Antiviral activity against Coxsackie virus B4 infected in african green monkey Vero cells assessed as inhibition of viral replication; format: functional, organism-based
Punta Toro virus [19] = experiment: Antiviral activity against Punta Toro virus infected in african green monkey Vero cells assessed as inhibition of viral replication; format: functional, organism-based
[20] = Selectivity index, ratio of minimum concentration required to cause microscopically detectable alteration in human HEL cells to EC50 for Herpes simplex virus-1 KOS; format: toxicity, cell-based; details: read-out: Selectivity Index
In short: (§1)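 Cytotoxicity was taken as the concentration causing a microscopically detectable change in normal cell morphology (Vero or HEL). […] The selectivity index is the first divided by the second.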

[21] = Selectivity index, ratio of minimum concentration required to cause microscopically detectable alteration in human HEL cells to EC50 for Herpes simplex virus-2 G; format: toxicity, cell-based; details: read-out: Selectivity Index; in short: as §1
[22] = Selectivity index, ratio of minimum concentration required to cause microscopically detectable alteration in human HEL cells to EC50 for acyclovir-resistant TK deficient Herpes simplex virus-1 KOS; format: toxicity, cell-based; details: read-out: Selectivity Index; in short: as §1
[23] = Selectivity index, ratio of minimum concentration required to cause microscopically detectable alteration in human HEL cells to EC50 for acyclovir-resistant TK deficient Vaccina virus; format: toxicity, cell-based; details: read-out: Selectivity Index; in short: as §1
[24] = Selectivity index, ratio of minimum concentration required to cause microscopically detectable alteration in green monkey Vero cells to EC50 for Reovirus-1; format: toxicity, cell-based; details: read-out: Selectivity Index; in short: as §1
[25] = Selectivity index, ratio of minimum concentration required to cause microscopically detectable alteration in green monkey Vero cells to EC50 for Sindbis virus; format: toxicity, cell-based; details: read-out: Selectivity Index; in short: as §1
[26] = Selectivity index, ratio of minimum concentration required to cause microscopically detectable alteration in green monkey Vero cells to EC50 for sCoxsackie virus B4; format: toxicity, cell-based; details: read-out: Selectivity Index; in short: as §1
[27] = Selectivity index, ratio of minimum concentration required to cause microscopically detectable alteration in green monkey Vero cells to EC50 for Punta Toro virus; format: toxicity, cell-based; details: read-out: Selectivity Index; in short: as §1
Influenza A virus [28] = experiment: Antiviral activity against influenza A virus H1N1 infected in MDCK cells assessed as protection against virus-induced cytopathogenicity at 100 ug/ml after 2 days; format: functional, organism-based
In short: (§2)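 Infected MDCK cells were treated. […] N.A. means not active at the highest concentration tested or at a subtoxic concentration.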

Influenza A virus [29] = experiment: Antiviral activity against Influenza A virus H3N2 infected in MDCK cells assessed as protection against virus-induced cytopathogenicity at 100 ug/ml after 2 days; format: functional, organism-based; in short: as §2
Influenza B virus [30] = experiment: Antiviral activity against influenza B virus infected in MDCK cells assessed as protection against virus-induced cytopathogenicity at 100 ug/ml after 2 days; format: functional, organism-based; in short: as §2
MDCK = experiment: Cytotoxicity against MDCK cells by MTS assay; format: cell-based, Canis lupus familiaris; details: dog, mdck
In short: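 In Madin Darby canine kidney cells, the 50% cytotoxic concentration was derived from cell viability measured by the colorimetric formazan-based MTS assay.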

[31] = Cytotoxicity against MDCK cells assessed as minimum concentration required to cause microscopically detectable alteration after 2 days; format: cell-based, Canis lupus familiaris; details: dog, read-out: Activity
Influenza A virus [32] = experiment: Antiviral activity against influenza A virus H1N1 infected in MDCK cells assessed as cell viability at 100 ug/ml after 2 days by MTS assay; format: functional, organism-based
Influenza A virus [33] = experiment: Antiviral activity against Influenza A virus H3N2 infected in MDCK cells assessed as cell viability at 100 ug/ml after 2 days by MTS assay; format: functional, organism-based
Influenza B virus [34] = experiment: Antiviral activity against influenza B virus infected in MDCK cells assessed as cell viability at 100 ug/ml after 2 days by MTS assay; format: functional, organism-based
Influenza B virus [35] = experiment: Antiviral activity against influenza B virus infected in MDCK cells assessed as protection against virus-induced cytopathogenicity after 2 days; format: functional, organism-based; in short: as §2
Influenza B virus [36] = experiment: Antiviral activity against influenza B virus infected in MDCK cells assessed as cell viability after 2 days by MTS assay; format: functional, organism-based

SMILES | MCC at 48 h [1] | EC50 (Human alphaherpesvirus 1 [2]) | EC50 (Human alphaherpesvirus 2) | EC50 [3] | EC50 (Human alphaherpesvirus 1 [4]) | MCC at 48 h [5] | EC50 (Human respirovirus 3) | EC50 [6] | EC50 (Sindbis virus [7]) | EC50 (Coxsackievirus B4 [8]) | EC50 (Punta Toro virus [9]) | CC50 [10] | EC50 [11] | EC50 (Felid alphaherpesvirus 1) | MCC at 48 h [12] | EC50 [13] | EC50 (Coxsackievirus B4 [14]) | EC50 [15] | CC50 (MDCK) | MCC at 48 h [31] | other results
O=c1c2ccccc2nc(-c2ccccc2)n1/N=C/c1ccccc1O | 100 µg/mL | 1 µg/mL (≈ 2.93 µM) | 1 µg/mL (≈ 2.93 µM) | 15 µg/mL (≈ 43.9 µM) | 1 µg/mL (≈ 2.93 µM) | 100 µg/mL | > 20 µg/mL | 10 µg/mL (≈ 29.3 µM) | 5 µg/mL (≈ 14.6 µM) | 10 µg/mL (≈ 29.3 µM) | 3 µg/mL (≈ 8.79 µM) | 11.2 µg/mL (≈ 32.8 µM) | > 4 µg/mL | > 4 µg/mL | 4 µg/mL | > 0.8 µg/mL | > 0.8 µg/mL | > 0.8 µg/mL | 2.6 µg/mL (≈ 7.62 µM) | ≥ 0.8 µg/mL | inhibition [16]: Active; inhibition (Sindbis virus [17]): Active; inhibition (Coxsackievirus B4 [18]): Active; inhibition (Punta Toro virus [19]): Active; selectivity ratio [20]: 100; selectivity ratio [21]: 100; selectivity ratio [22]: 100; selectivity ratio [23]: 125; selectivity ratio [24]: 10; selectivity ratio [25]: 20; selectivity ratio [26]: 10; selectivity ratio [27]: 33; EC50 (Influenza A virus [28]): Not Active; EC50 (Influenza A virus [29]): Not Active; EC50 (Influenza B virus [30]): Not Active; EC50 (Influenza A virus [32]): Not Active; EC50 (Influenza A virus [33]): Not Active; EC50 (Influenza B virus [34]): Not Active
O=c1c2ccccc2nc(-c2ccccc2)n1/N=C/c1ccccc1 | > 100 µg/mL | 7 µg/mL (≈ 21.5 µM) | 9 µg/mL (≈ 27.7 µM) | > 100 µg/mL | 9 µg/mL (≈ 27.7 µM) | 20 µg/mL | > 4 µg/mL | > 4 µg/mL | > 4 µg/mL | > 4 µg/mL | > 4 µg/mL | 3.7 µg/mL (≈ 11.4 µM) | > 0.8 µg/mL | > 0.8 µg/mL | 20 µg/mL | > 4 µg/mL | > 4 µg/mL | > 4 µg/mL | 15 µg/mL (≈ 46.1 µM) | 20 µg/mL | selectivity ratio [20]: 14; selectivity ratio [21]: 11; selectivity ratio [22]: 11; selectivity ratio [23]: 11; EC50 (Influenza A virus [28]): Not Active; EC50 (Influenza A virus [29]): Not Active; EC50 (Influenza B virus [30]): Not Active; EC50 (Influenza A virus [32]): Not Active; EC50 (Influenza A virus [33]): Not Active; EC50 (Influenza B virus [34]): Not Active
CC(N)C12CC3CC(CC(C3)C1)C2 (configuration not stated) [RIMANTADINE] | – | – | – | – | – | – | – | – | – | – | – | – | – | – | – | – | – | – | 472 µg/mL (≈ 2630 µM) | 1000 µg/mL | EC50 (Influenza B virus [35]): Not Active; EC50 (Influenza B virus [36]): Not Active
